Data published in ChEMBL document CHEMBL1135595, “Design, synthesis and biological evaluation of novel N-alkyl- and N-acyl-(7-substituted-2-phenylimidazo[1,2-a][1,3,5]triazin-4-yl)amines (ITAs) as novel A(1) adenosine receptor antagonists” (J Med Chem, 2002).

How the values were obtained:
[1] = molecular target: T1, Adenosine receptor A1 (Bos taurus, UniProt P28190); assay: Displacement of [3H]CHA from Adenosine A1 receptor in bovine cortical membranes.; type: cell membranes
T1 sequence (P28190 whole entry): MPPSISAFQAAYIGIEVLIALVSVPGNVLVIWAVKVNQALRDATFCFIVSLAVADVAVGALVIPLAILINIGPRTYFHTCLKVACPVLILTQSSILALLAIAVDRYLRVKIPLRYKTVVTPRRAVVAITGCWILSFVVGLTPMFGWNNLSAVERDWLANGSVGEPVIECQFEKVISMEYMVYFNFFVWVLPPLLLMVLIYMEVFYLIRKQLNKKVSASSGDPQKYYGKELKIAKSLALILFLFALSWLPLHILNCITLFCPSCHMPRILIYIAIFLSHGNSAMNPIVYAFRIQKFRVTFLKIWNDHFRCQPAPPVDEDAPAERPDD
In short: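 Compounds were dissolved in DMSO (≤2% in assay) and tested at six or more concentrations. n = 4 independent experiments in triplicate. Ki and IC50 ± SEM came from iterative curve fitting. Protein was measured with BSA as standard after NaOH (0.75 N) solubilization.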

[2] = molecular target: Adenosine receptor A2a (Bos taurus); assay: Displacement of [3H]- CGS-21680 from Adenosine A2a receptor in bovine striatal membranes.

Row | SMILES | Ki [1] [nM] | Ki [2] [nM]
1 | CC(=O)CNc1nc(-c2ccccc2)nc2nc(C(C)C)cn12 | 2360 | –
2 | Cc1cn2c(NC34C[C@H]5C[C@@H](C3)C[C@@H](C4)C5)nc(-c3ccccc3)nc2n1 | 511 | > 10000
3 | CC(=O)CNc1nc(-c2ccccc2)nc2nc(C)cn12 | 12 | > 10000
4 | Cc1cn2c(NC(=O)c3ccccc3)nc(-c3ccccc3)nc2n1 | 27.2 | –
5 | CC(=O)Nc1nc(-c2ccccc2)nc2nc(-c3ccccc3)cn12 | 23 | 3200
6 | CC(=O)CNc1nc(-c2ccccc2)nc2nc(-c3ccccc3)cn12 | > 10000 | –
7 | Cc1cn2c(NCC3CCCCC3)nc(-c3ccccc3)nc2n1 | 231 | –
8 | Cc1cn2c(NC3CCCC3)nc(-c3ccccc3)nc2n1 | 41 | 4100
9 | Cc1cn2c(NCc3ccccc3)nc(-c3ccccc3)nc2n1 | 3900 | –
10 | CC(C)c1cn2c(NC(=O)C3CCCC3)nc(-c3ccccc3)nc2n1 | 5.8 | > 10000
11 | O=C(Nc1nc(-c2ccccc2)nc2nc(-c3ccccc3)cn12)C1CCCC1 | 17 | 2500
12 | Cc1cn2c(NC(=O)C3CCCCC3)nc(-c3ccccc3)nc2n1 | 116 | –
13 | Cc1cn2c(NC(=O)C3CCCC3)nc(-c3ccccc3)nc2n1 | 4.4 | –
14 | CCc1cn2c(NCC(C)=O)nc(-c3ccccc3)nc2n1 | > 10000 | –
15 | CCC(=O)CNc1nc(-c2ccccc2)nc2nc(C)cn12 | > 10000 | > 10000
16 | CCc1cn2c(NC(=O)C3CCCC3)nc(-c3ccccc3)nc2n1 | 3.3 | –
17 | Cc1cn2c(N)nc(-c3ccccc3)nc2n1 | 332 | –
18 | CC(=O)Nc1nc(-c2ccccc2)nc2nc(C)cn12 | 855 | > 10000
